Data from ChEMBL document CHEMBL2321826, “Synthesis and antibacterial evaluation of rhodanine-based 5-aryloxy pyrazoles against selected methicillin resistant and quinolone-resistant Staphylococcus aureus (MRSA and QRSA)” (Eur J Med Chem, 2013).
Values after ≈ are worked out from the molar mass of the structure shown.

Tests used:
Assay type in all cases: functional
Staphylococcus aureus [1] = assay: Antibacterial activity against methicillin-resistant Staphylococcus aureus CCARM 3506 assessed as bacterial growth inhibition measured during 24 hrs incubation at 37 degC by two-fold serial dilution technique; settings: CCARM 3506, 24 h
Procedure, shortened: (§1)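 Clinical isolates grown to mid-log phase in Mueller-Hinton broth, diluted 1000-fold, inoculated at 10⁵ CFU/mL in MHB in 96-well microtiter plates. Two-fold serial dilutions gave final concentrations of […]. Oxacillin and norfloxacin were the positive controls. Growth was read as absorbance at 650 nm. MIC is the lowest concentration giving complete growth inhibition.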

Staphylococcus aureus [2] = assay: Antibacterial activity against quinolone-resistant Staphylococcus aureus CCARM 3505 assessed as bacterial growth inhibition measured during 24 hrs incubation at 37 degC by two-fold serial dilution technique; settings: CCARM 3505, 24 h; procedure, shortened: as §1
Staphylococcus aureus [3] = assay: Antibacterial activity against quinolone-resistant Staphylococcus aureus CCARM 3519 assessed as bacterial growth inhibition measured during 24 hrs incubation at 37 degC by two-fold serial dilution technique; settings: CCARM 3519, 24 h; procedure, shortened: as §1
Staphylococcus aureus [4] = assay: Antibacterial activity against methicillin-resistant Staphylococcus aureus CCARM 3167 assessed as bacterial growth inhibition measured during 24 hrs incubation at 37 degC by two-fold serial dilution technique; settings: CCARM 3167, 24 h; procedure, shortened: as §1

Compound	MIC (Staphylococcus aureus [1]) [µg/mL]	MIC (Staphylococcus aureus [2]) [µg/mL]	MIC (Staphylococcus aureus [3]) [µg/mL]	MIC (Staphylococcus aureus [4]) [µg/mL]
CCC(C)[C@@H](C(=O)O)N1C(=O)/C(=C/c2c(C)nn(-c3ccccc3)c2Cl)SC1=S (some centres not stated)	32 (≈ 71.1 µM)	16 (≈ 35.6 µM)	32 (≈ 71.1 µM)	16 (≈ 35.6 µM)
Cc1nn(-c2ccccc2)c(Cl)c1/C=C1\SC(=S)N([C@@H](CC(C)C)C(=O)O)C1=O	32 (≈ 71.1 µM)	32 (≈ 71.1 µM)	32 (≈ 71.1 µM)	16 (≈ 35.6 µM)
CCC(C)[C@@H](C(=O)O)N1C(=O)/C(=C/c2c(C)nn(-c3ccccc3)c2Oc2ccccc2Cl)SC1=S (some centres not stated)	4 (≈ 7.38 µM)	4 (≈ 7.38 µM)	4 (≈ 7.38 µM)	2 (≈ 3.69 µM)
CCC(C)[C@@H](C(=O)O)N1C(=O)/C(=C/c2c(C)nn(-c3ccccc3)c2Oc2cccc(Cl)c2)SC1=S (some centres not stated)	8 (≈ 14.8 µM)	8 (≈ 14.8 µM)	8 (≈ 14.8 µM)	4 (≈ 7.38 µM)
CCC(C)[C@@H](C(=O)O)N1C(=O)/C(=C/c2c(C)nn(-c3ccccc3)c2Oc2ccc(Cl)cc2)SC1=S (some centres not stated)	4 (≈ 7.38 µM)	4 (≈ 7.38 µM)	4 (≈ 7.38 µM)	2 (≈ 3.69 µM)
CCC(C)[C@@H](C(=O)O)N1C(=O)/C(=C/c2c(C)nn(-c3ccccc3)c2Oc2ccc(F)cc2)SC1=S (some centres not stated)	4 (≈ 7.61 µM)	8 (≈ 15.2 µM)	8 (≈ 15.2 µM)	2 (≈ 3.8 µM)
CCC(C)[C@@H](C(=O)O)N1C(=O)/C(=C/c2c(C)nn(-c3ccccc3)c2Oc2ccc(Br)cc2)SC1=S (some centres not stated)	2 (≈ 3.41 µM)	2 (≈ 3.41 µM)	2 (≈ 3.41 µM)	2 (≈ 3.41 µM)
CCC(C)[C@@H](C(=O)O)N1C(=O)/C(=C/c2c(C)nn(-c3ccccc3)c2Oc2ccc3ccccc3c2)SC1=S (some centres not stated)	2 (≈ 3.59 µM)	2 (≈ 3.59 µM)	2 (≈ 3.59 µM)	2 (≈ 3.59 µM)
CCC(C)[C@@H](C(=O)O)N1C(=O)/C(=C/c2c(C)nn(-c3ccccc3)c2Oc2ccccc2)SC1=S (some centres not stated)	4 (≈ 7.88 µM)	8 (≈ 15.8 µM)	4 (≈ 7.88 µM)	4 (≈ 7.88 µM)
CCC(C)[C@@H](C(=O)O)N1C(=O)/C(=C/c2c(C)nn(-c3ccccc3)c2Oc2ccccc2C)SC1=S (some centres not stated)	4 (≈ 7.67 µM)	4 (≈ 7.67 µM)	4 (≈ 7.67 µM)	2 (≈ 3.83 µM)
CCC(C)[C@@H](C(=O)O)N1C(=O)/C(=C/c2c(C)nn(-c3ccccc3)c2Oc2cccc(C)c2)SC1=S (some centres not stated)	4 (≈ 7.67 µM)	4 (≈ 7.67 µM)	2 (≈ 3.83 µM)	2 (≈ 3.83 µM)
CCC(C)[C@@H](C(=O)O)N1C(=O)/C(=C/c2c(C)nn(-c3ccccc3)c2Oc2ccc(C)cc2)SC1=S (some centres not stated)	4 (≈ 7.67 µM)	4 (≈ 7.67 µM)	4 (≈ 7.67 µM)	2 (≈ 3.83 µM)
CCC(C)[C@@H](C(=O)O)N1C(=O)/C(=C/c2c(C)nn(-c3ccccc3)c2Oc2ccc(C)cc2C)SC1=S (some centres not stated)	2 (≈ 3.73 µM)	2 (≈ 3.73 µM)	2 (≈ 3.73 µM)	2 (≈ 3.73 µM)
CCC(C)[C@@H](C(=O)O)N1C(=O)/C(=C/c2c(C)nn(-c3ccccc3)c2Oc2cccc(C(F)(F)F)c2)SC1=S (some centres not stated)	8 (≈ 13.9 µM)	8 (≈ 13.9 µM)	8 (≈ 13.9 µM)	4 (≈ 6.95 µM)
CCC(C)[C@@H](C(=O)O)N1C(=O)/C(=C/c2c(C)nn(-c3ccccc3)c2Oc2ccc(OC)cc2)SC1=S (some centres not stated)	4 (≈ 7.44 µM)	4 (≈ 7.44 µM)	4 (≈ 7.44 µM)	4 (≈ 7.44 µM)
CCC(C)[C@@H](C(=O)O)N1C(=O)/C(=C/c2c(C)nn(-c3ccccc3)c2Oc2ccccc2OC)SC1=S (some centres not stated)	16 (≈ 29.8 µM)	16 (≈ 29.8 µM)	16 (≈ 29.8 µM)	16 (≈ 29.8 µM)
Cc1nn(-c2ccccc2)c(Oc2ccc(Cl)cc2Cl)c1/C=C1\SC(=S)N([C@@H](CC(C)C)C(=O)O)C1=O	4 (≈ 6.94 µM)	4 (≈ 6.94 µM)	4 (≈ 6.94 µM)	4 (≈ 6.94 µM)
Cc1ccc(Oc2c(/C=C3\SC(=S)N([C@@H](CC(C)C)C(=O)O)C3=O)c(C)nn2-c2ccccc2)c(C)c1	4 (≈ 7.47 µM)	4 (≈ 7.47 µM)	4 (≈ 7.47 µM)	4 (≈ 7.47 µM)
Cc1nn(-c2ccccc2)c(Cl)c1/C=C1\SC(=S)N(CC(=O)O)C1=O	> 64	> 64	> 64	> 64
Cc1nn(-c2ccccc2)c(Cl)c1/C=C1\SC(=S)N([C@H](C(=O)O)C(C)C)C1=O	32 (≈ 73.4 µM)	32 (≈ 73.4 µM)	32 (≈ 73.4 µM)	16 (≈ 36.7 µM)
Cc1nn(-c2ccccc2)c(Oc2cccc(C(F)(F)F)c2)c1/C=C1\SC(=S)N(CC(=O)O)C1=O	32 (≈ 61.6 µM)	32 (≈ 61.6 µM)	32 (≈ 61.6 µM)	16 (≈ 30.8 µM)
COc1ccc(Oc2c(/C=C3\SC(=S)N(CC(=O)O)C3=O)c(C)nn2-c2ccccc2)cc1	> 64	> 64	> 64	> 64
COc1ccccc1Oc1c(/C=C2\SC(=S)N(CC(=O)O)C2=O)c(C)nn1-c1ccccc1	> 64	> 64	> 64	> 64
Cc1nn(-c2ccccc2)c(Oc2c(Cl)cccc2Cl)c1/C=C1\SC(=S)N([C@H](C(=O)O)C(C)C)C1=O	16 (≈ 28.4 µM)	8 (≈ 14.2 µM)	16 (≈ 28.4 µM)	8 (≈ 14.2 µM)

Compound	MIC (Staphylococcus aureus [1]) [µg/mL]	MIC (Staphylococcus aureus [2]) [µg/mL]	MIC (Staphylococcus aureus [3]) [µg/mL]	MIC (Staphylococcus aureus [4]) [µg/mL]
Cc1nn(-c2ccccc2)c(Oc2ccccc2Cl)c1/C=C1\SC(=S)N([C@H](C(=O)O)C(C)C)C1=O	4 (≈ 7.57 µM)	8 (≈ 15.1 µM)	4 (≈ 7.57 µM)	4 (≈ 7.57 µM)
Cc1nn(-c2ccccc2)c(Oc2cccc(Cl)c2)c1/C=C1\SC(=S)N([C@H](C(=O)O)C(C)C)C1=O	4 (≈ 7.57 µM)	8 (≈ 15.1 µM)	4 (≈ 7.57 µM)	4 (≈ 7.57 µM)
Cc1nn(-c2ccccc2)c(Oc2ccc(Cl)cc2)c1/C=C1\SC(=S)N([C@H](C(=O)O)C(C)C)C1=O	4 (≈ 7.57 µM)	4 (≈ 7.57 µM)	4 (≈ 7.57 µM)	4 (≈ 7.57 µM)
Cc1nn(-c2ccccc2)c(Oc2ccc(F)cc2)c1/C=C1\SC(=S)N([C@H](C(=O)O)C(C)C)C1=O	8 (≈ 15.6 µM)	8 (≈ 15.6 µM)	8 (≈ 15.6 µM)	8 (≈ 15.6 µM)
Cc1nn(-c2ccccc2)c(Oc2ccc(Br)cc2)c1/C=C1\SC(=S)N([C@H](C(=O)O)C(C)C)C1=O	4 (≈ 6.99 µM)	4 (≈ 6.99 µM)	4 (≈ 6.99 µM)	2 (≈ 3.49 µM)
Cc1nn(-c2ccccc2)c(Oc2ccc3ccccc3c2)c1/C=C1\SC(=S)N([C@H](C(=O)O)C(C)C)C1=O	8 (≈ 14.7 µM)	8 (≈ 14.7 µM)	8 (≈ 14.7 µM)	4 (≈ 7.36 µM)
Cc1nn(-c2ccccc2)c(Oc2ccccc2)c1/C=C1\SC(=S)N([C@H](C(=O)O)C(C)C)C1=O	16 (≈ 32.4 µM)	16 (≈ 32.4 µM)	16 (≈ 32.4 µM)	16 (≈ 32.4 µM)
Cc1ccccc1Oc1c(/C=C2\SC(=S)N([C@H](C(=O)O)C(C)C)C2=O)c(C)nn1-c1ccccc1	8 (≈ 15.8 µM)	8 (≈ 15.8 µM)	8 (≈ 15.8 µM)	4 (≈ 7.88 µM)
Cc1cccc(Oc2c(/C=C3\SC(=S)N([C@H](C(=O)O)C(C)C)C3=O)c(C)nn2-c2ccccc2)c1	8 (≈ 15.8 µM)	4 (≈ 7.88 µM)	4 (≈ 7.88 µM)	4 (≈ 7.88 µM)
Cc1ccc(Oc2c(/C=C3\SC(=S)N([C@H](C(=O)O)C(C)C)C3=O)c(C)nn2-c2ccccc2)cc1	4 (≈ 7.88 µM)	4 (≈ 7.88 µM)	4 (≈ 7.88 µM)	4 (≈ 7.88 µM)
Cc1ccc(Oc2c(/C=C3\SC(=S)N([C@H](C(=O)O)C(C)C)C3=O)c(C)nn2-c2ccccc2)c(C)c1	4 (≈ 7.67 µM)	4 (≈ 7.67 µM)	2 (≈ 3.83 µM)	2 (≈ 3.83 µM)
Cc1nn(-c2ccccc2)c(Oc2cccc(C(F)(F)F)c2)c1/C=C1\SC(=S)N([C@H](C(=O)O)C(C)C)C1=O	8 (≈ 14.2 µM)	8 (≈ 14.2 µM)	8 (≈ 14.2 µM)	4 (≈ 7.12 µM)
COc1ccc(Oc2c(/C=C3\SC(=S)N([C@H](C(=O)O)C(C)C)C3=O)c(C)nn2-c2ccccc2)cc1	8 (≈ 15.3 µM)	8 (≈ 15.3 µM)	8 (≈ 15.3 µM)	8 (≈ 15.3 µM)
COc1ccccc1Oc1c(/C=C2\SC(=S)N([C@H](C(=O)O)C(C)C)C2=O)c(C)nn1-c1ccccc1	16 (≈ 30.6 µM)	16 (≈ 30.6 µM)	16 (≈ 30.6 µM)	16 (≈ 30.6 µM)
CCC(C)[C@@H](C(=O)O)N1C(=O)/C(=C/c2c(C)nn(-c3ccccc3)c2Oc2c(Cl)cccc2Cl)SC1=S (some centres not stated)	16 (≈ 27.8 µM)	16 (≈ 27.8 µM)	16 (≈ 27.8 µM)	8 (≈ 13.9 µM)
Cc1nn(-c2ccccc2)c(Oc2ccc(Cl)cc2)c1/C=C1\SC(=S)N(CC(=O)O)C1=O	16 (≈ 32.9 µM)	16 (≈ 32.9 µM)	16 (≈ 32.9 µM)	16 (≈ 32.9 µM)
Cc1nn(-c2ccccc2)c(Oc2ccc(F)cc2)c1/C=C1\SC(=S)N(CC(=O)O)C1=O	> 64	> 64	> 64	> 64
Cc1nn(-c2ccccc2)c(Oc2ccc(Br)cc2)c1/C=C1\SC(=S)N(CC(=O)O)C1=O	8 (≈ 15.1 µM)	16 (≈ 30.2 µM)	8 (≈ 15.1 µM)	8 (≈ 15.1 µM)
Cc1nn(-c2ccccc2)c(Oc2ccc3ccccc3c2)c1/C=C1\SC(=S)N(CC(=O)O)C1=O	8 (≈ 15.9 µM)	8 (≈ 15.9 µM)	8 (≈ 15.9 µM)	8 (≈ 15.9 µM)
Cc1nn(-c2ccccc2)c(Oc2ccccc2)c1/C=C1\SC(=S)N(CC(=O)O)C1=O	> 64	> 64	> 64	> 64
Cc1ccccc1Oc1c(/C=C2\SC(=S)N(CC(=O)O)C2=O)c(C)nn1-c1ccccc1	32 (≈ 68.7 µM)	32 (≈ 68.7 µM)	32 (≈ 68.7 µM)	16 (≈ 34.4 µM)
Cc1cccc(Oc2c(/C=C3\SC(=S)N(CC(=O)O)C3=O)c(C)nn2-c2ccccc2)c1	16 (≈ 34.4 µM)	32 (≈ 68.7 µM)	16 (≈ 34.4 µM)	16 (≈ 34.4 µM)
Cc1ccc(Oc2c(/C=C3\SC(=S)N(CC(=O)O)C3=O)c(C)nn2-c2ccccc2)cc1	32 (≈ 68.7 µM)	32 (≈ 68.7 µM)	32 (≈ 68.7 µM)	32 (≈ 68.7 µM)
Cc1ccc(Oc2c(/C=C3\SC(=S)N(CC(=O)O)C3=O)c(C)nn2-c2ccccc2)c(C)c1	8 (≈ 16.7 µM)	16 (≈ 33.4 µM)	16 (≈ 33.4 µM)	8 (≈ 16.7 µM)
